Usually EC50 stands for the concentration needed to bring the measured effect to its halfway point. As usually defined, the Ki is a dissociation constant, usually derived from enzyme kinetics or from competition with a known ligand. A low value points to a stronger hold on the target.

Assay [1] addresses T1, Free fatty acid receptor 1 (Homo sapiens, UniProt O14842). Description: Agonist activity at human GPR40 expressed in CHO-A12 cells assessed as increase in intracellular calcium flux measured for 100 secs by FLIPR assay. The class given is functional, cell-based. Background: Calcium assays in cells follow changes in intracellular calcium, usually with a dye or a luminescent sensor.

The target in assay [2] is T1, Free fatty acid receptor 1. Description: Binding affinity to human GPR40 expressed in HEK293 cell membranes after 1 hr by radioligand displacement based scintillation counting method. A digest of the protocol: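 Binding of human GPR40 measured as Ki against a radioligand. Mean of at least two runs. Displacement of the label appears as a negative slope and potentiation as a positive one.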

Assay [3] concerns the target Free fatty acid receptor 1 (Mus musculus, UniProt Q76JU9). The experiment in a line: Agonist activity at mouse GPR40 expressed in CHO-A12 cells assessed as increase in intracellular calcium flux measured for 100 secs by FLIPR assay. The format is functional, cell-based.
Assay [4] deals with Free fatty acid receptor 1 (Mus musculus) (UniProt Q76JU9). The experiment in a line: Intrinsic activity at mouse GPR40 expressed in CHO-A12 cells assessed as increase in intracellular calcium flux at 8.3 uM measured for 100 secs by FLIPR assay […]. The class given is functional, cell-based.
Sequence of Free fatty acid receptor 1 (Mus musculus) (Q76JU9 whole entry): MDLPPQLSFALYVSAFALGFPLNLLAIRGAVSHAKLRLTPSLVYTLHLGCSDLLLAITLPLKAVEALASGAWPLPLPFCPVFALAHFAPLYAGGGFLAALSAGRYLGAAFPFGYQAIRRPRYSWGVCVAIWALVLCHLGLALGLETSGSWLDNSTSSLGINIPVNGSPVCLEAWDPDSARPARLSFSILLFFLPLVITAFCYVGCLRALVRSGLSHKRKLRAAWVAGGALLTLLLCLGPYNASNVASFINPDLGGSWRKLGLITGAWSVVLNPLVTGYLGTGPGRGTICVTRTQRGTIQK

Sequence of Free fatty acid receptor 1 (Mus musculus, UniProt Q76JU9) (Q76JU9 whole entry): as above
T1 sequence (O14842 whole entry): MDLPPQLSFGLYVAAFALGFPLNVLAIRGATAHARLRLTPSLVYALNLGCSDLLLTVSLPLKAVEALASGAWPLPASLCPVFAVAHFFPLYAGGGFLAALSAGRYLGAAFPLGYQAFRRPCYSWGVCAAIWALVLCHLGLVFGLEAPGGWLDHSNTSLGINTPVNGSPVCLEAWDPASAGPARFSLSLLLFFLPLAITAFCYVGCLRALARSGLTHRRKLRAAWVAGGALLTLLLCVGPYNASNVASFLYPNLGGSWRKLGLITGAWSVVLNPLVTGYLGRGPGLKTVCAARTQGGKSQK

Take `COc1ccc(F)c(-c2ccc(Cc3ccc(N4CCC[C@H]4CC(=O)O)cc3)c(C)c2)c1`: the EC50 in assay [1] came to 0.22 µM; in assay [3] it was 1.9 µM. The affinity in assay [2] corresponds to a Ki of 0.31 µM. In assay [4], the Intrinsic activity was found to be 160%.
As to `O=C(O)C[C@@H]1CCN1c1ccc(OCc2ccc(Cl)cc2Cl)cc1`, the EC50 in assay [1] turned out to be 0.26 µM; in assay [3], 0.44 µM. Besides, the Intrinsic activity in assay [4] was 88%.
As for `O=C(O)C[C@H]1CCCN1c1ccc(OCc2ccc(Cl)cc2Cl)cc1`, the figures for the EC50 in assay [1] and in assay [3] were 0.88 µM and over 17 µM, respectively.
With `O=C(O)C[C@@H]1CCCN1c1ccc(Oc2ccccc2-c2ccccc2)cc1`, the EC50 in assay [1] stood at 3.5 µM; in assay [3] it was 1.3 µM. In assay [4], the Intrinsic activity is 72%.
As to `O=C(O)CC1CCCCN1c1ccc(OCc2ccc(Cl)cc2Cl)cc1` (single isomer, unassigned; enantiomer 2), the EC50 in assay [1] was over 17 µM; in assay [3], over 33 µM.
As to `Cc1cccc(Oc2ccc(N3CCC[C@H]3CC(=O)O)cc2)c1`, the figures for the EC50 in assay [1] and in assay [3] were 0.26 µM and 2.4 µM, respectively. The Intrinsic activity in assay [4] was determined as 83%.
As for `Cc1cccc(Oc2ccc(N3C[C@@H](C(F)(F)F)C[C@H]3CC(=O)O)cc2)c1C`, the values for the EC50 in assay [1] and in assay [3] were 0.11 µM and 0.5 µM, respectively. Besides, the affinity in assay [2] corresponds to a Ki of 0.06 µM. Further, the Intrinsic activity in assay [4] was determined as 100%.
In the same order, the values of `Cc1cc(OCc2ccccc2)ccc1Oc1ccc(N2C[C@@H](C(F)(F)F)C[C@H]2CC(=O)O)cc1` are 0.12 µM, 1.5 µM, 0.01 µM and 34%.
Regarding `O=C(O)C[C@@H]1C[C@H](C(F)(F)F)CN1c1ccc(Oc2ccccc2C(F)(F)F)cc1`, the results for the EC50 in assay [1] and in assay [3] were 0.31 µM and 1.3 µM, respectively. Also, the Intrinsic activity in assay [4] worked out at 42%.
Regarding `Cc1ccccc1S(=O)(=O)c1ccc(N2CCC[C@H]2CC(=O)O)cc1`, the concentration for a half-maximal effect (EC50) in assay [1] and in assay [3] was over 33 µM each time.
`Cc1c(Cl)cccc1Oc1ccc(N2C[C@@H](C(F)(F)F)C[C@H]2CC(=O)O)cc1`: the EC50 in assay [1] was 0.082 µM; in assay [3] it was 0.43 µM. For the same compound, the Ki in assay [2] came to 0.013 µM. In addition, the Intrinsic activity in assay [4] was found to be 50%.
In the case of `O=C(O)CC1CCN(c2ccc(OCc3ccc(Cl)cc3Cl)cc2)C1` (stereo not given), the EC50 in assay [1] and in assay [3] was over 33 µM throughout.
For `Cc1ccccc1Cc1ccc(N2CC[C@H](C)[C@H]2CC(=O)O)cc1`, the EC50 in assay [1] was determined as 0.12 µM; in assay [3], 1.9 µM. Also, affinity in assay [2] was put at a Ki of 0.31 µM. The Intrinsic activity in assay [4] came out at 27%.
For `Cc1ccccc1Cc1ccc(N2C[C@@H](C(F)(F)F)C[C@H]2CC(=O)O)cc1`, in that order: 0.067 µM, 0.71 µM, 0.073 µM and 54%.
Turning to `O=C(O)C1CCN(c2ccc(OCc3ccc(Cl)cc3Cl)cc2)C1` (stereo not given), the EC50 is 2.1 µM in assay [1] and over 16 µM in assay [3].
For `Cc1ccccc1Cc1ccc(N2C[C@@H](C)C[C@H]2CC(=O)O)cc1`, the results for the EC50 in assay [1] and in assay [3] were 0.14 µM and 1.1 µM, respectively. Besides, the Ki in assay [2] came to 0.36 µM. In assay [4], the Intrinsic activity is 43%.
Take `COc1ccc(F)c(-c2cccc(Oc3ccc(N4CCC[C@H]4CC(=O)O)cc3)c2C)c1`: the values for the EC50 in assay [1] and in assay [3] were 0.31 µM and 3 µM, respectively. Moreover, the Intrinsic activity in assay [4] worked out at 83%.
In the case of `O=C(O)C1CC(=O)N(c2ccc(OCc3ccc(Cl)cc3Cl)cc2)C1` (stereo not given), the EC50 in assay [1] was 5 µM; in assay [3], over 33 µM.
Consider `Cc1ccccc1[S+]([O-])c1ccc(N2CCC[C@H]2CC(=O)O)cc1` (mixture of isomers), for which the EC50 in assay [1] and in assay [3] was over 33 µM in each case.
As to `COc1ccc(Oc2ccc(N3C[C@@H](C(F)(F)F)C[C@H]3CC(=O)O)cc2)c(C)c1`, in assay [2], the Ki came out at 0.039 µM. Further, the concentration giving a half-maximal response (EC50) in assay [3] is 0.17 µM. Also, the Intrinsic activity in assay [4] was found to be 41%.
As to `CC(C)(C)c1ccccc1Oc1ccc(N2CCC[C@H]2CC(=O)O)cc1`, the concentration for a half-maximal effect (EC50) in assay [1] is 6.5 µM; in assay [3], over 17 µM.
Take `Cc1ccccc1COc1ccc(N2CCC[C@H]2CC(=O)O)cc1C`: the EC50 in assay [1] and in assay [3] was over 33 µM in each case.
Take `COc1ccc(Oc2ccc(N3CCC[C@H]3CC(=O)O)cc2)cc1`: the EC50 in assay [1] is 0.52 µM; in assay [3], over 33 µM.
For the compound `Cc1ccccc1COc1ccc(N2CCC[C@H]2CC(=O)O)cn1`, the EC50 is 0.45 µM in assay [1] and over 33 µM in assay [3]. In assay [2], this compound came in with a Ki of 1.8 µM.
Consider `CN(C)c1cccc(Oc2ccc(N3CCC[C@H]3CC(=O)O)cc2)c1`, for which the EC50 in assay [1] was 1.3 µM; in assay [3], over 33 µM.
For the compound `Cc1ccccc1Cc1ccc(N2CCC[C@@]2(C)CC(=O)O)cc1`, the EC50 in assay [1] and in assay [3] was over 33 µM in each case. Further, the Ki in assay [2] turned out to be 23 µM.
As for `O=C(O)C[C@@H]1C[C@H](C(F)(F)F)CN1c1ccc(Oc2ccccc2OC(F)(F)F)cc1`, the values for the EC50 in assay [1] and in assay [3] were 0.17 µM and 0.74 µM, respectively. The Intrinsic activity in assay [4] came out at 44%.
Consider `COc1ccc(F)c(-c2ccc(Cc3ccc(N4C[C@H](C(F)(F)F)C[C@H]4CC(=O)O)cc3)c(C)c2)c1`, for which the 50% effective concentration (EC50) in assay [1] is 1.7 µM; in assay [3], 1.1 µM. For the same compound, in assay [4], the Intrinsic activity amounted to 140%.
Turning to `CO[C@H]1C[C@@H](CC(=O)O)N(c2ccc(Oc3ccccc3C)cc2)C1`, affinity in assay [2] was put at a Ki of 9 µM. Also, in assay [3], the EC50 is 0.96 µM. Besides, the Intrinsic activity in assay [4] is 76%.
With `O=C(O)C[C@H]1CCN1c1ccc(OCc2ccc(Cl)cc2Cl)cc1`, the EC50 in assay [1] was 13 µM; in assay [3], over 17 µM.
Take `Cc1ccccc1C(=O)c1ccc(N2CCC[C@H]2CC(=O)O)cc1`: the EC50 in assay [1] is 4.6 µM; in assay [3], over 33 µM. In assay [2], this compound had a Ki of over 33 µM.
For `O=C(O)CC1CCCCN1c1ccc(OCc2ccc(Cl)cc2Cl)cc1` (single isomer, unassigned; enantiomer 1), the EC50 in assay [1] and in assay [3] was over 33 µM throughout.
Regarding `COc1ccc(F)c(-c2ccc(Cc3ccc(N4C[C@@H](C(F)(F)F)C[C@@H]4CC(=O)O)cc3)c(C)c2)c1`, the EC50 was 0.15 µM in assay [1] and 0.053 µM in assay [3]. In assay [4], the Intrinsic activity was determined as 210%.
On to `Cc1ccccc1Cc1ccc(N2C[C@@H](F)C[C@H]2CC(=O)O)cc1`, for which the EC50 in assay [1] is 0.074 µM; in assay [3], over 33 µM. In assay [2], affinity was put at a Ki of 0.18 µM.
Regarding `Cc1ccc(Oc2ccc(N3CCC[C@H]3CC(=O)O)cc2)cc1`, the values for the EC50 in assay [1] and in assay [3] were 0.49 µM and over 33 µM, respectively.
As to `Cc1ccccc1Cc1ccc(N2[C@H](CC(=O)O)CC[C@@H]2C)cc1`, the EC50 is 6.2 µM in assay [1] and over 33 µM in assay [3].
Consider `O=C(O)C[C@@H]1CCCN1c1ccc(Oc2ccc(Cl)cc2)cc1`, for which the EC50 in assay [1] was 0.29 µM; in assay [3], over 33 µM.
In the same order, the values of `Cc1ccccc1Cc1ccc(N2CC[C@H](c3ccccc3)[C@H]2CC(=O)O)cc1` are 11 µM and over 33 µM.
In the same order, the values of `O=C(O)C[C@@H]1CCCN1c1ccc(OCc2ccc(Cl)cc2Cl)cn1` are 0.22 µM and over 33 µM.
Turning to `O=C(O)C[C@@H]1CCCN1c1ccc(Oc2ccccc2)cc1`, the values for the EC50 in assay [1] and in assay [3] were 0.56 µM and over 16 µM, respectively. The same compound yielded an inhibition constant (Ki) in assay [2] of 6.5 µM.
Take `Cc1ccccc1Cc1ccc(N2C[C@@H](c3ccccc3)C[C@H]2CC(=O)O)cc1`: the EC50 in assay [1] was over 17 µM; in assay [3] it was over 33 µM. This compound also registered a Ki in assay [2] of over 25 µM.
For the compound `Cc1cccc(C)c1Oc1ccc(N2C[C@@H](C(F)(F)F)C[C@H]2CC(=O)O)cc1`, the EC50 in assay [1] came to 0.082 µM; in assay [3] it was 0.27 µM. Besides, the Intrinsic activity in assay [4] came to 36%.
On to `O=C(O)CC1CCCCCN1c1ccc(OCc2ccc(Cl)cc2Cl)cc1` (single isomer, unassigned; enantiomer 1), for which the EC50 in assay [1] was 6.4 µM; in assay [3], over 16 µM.
As to `O=C(O)C[C@@H]1CCCN1c1ccc(Oc2ccc(Cl)cc2Cl)cc1`, the 50% effective concentration (EC50) amounted to 0.36 µM in assay [1] and 3.2 µM in assay [3]. The Intrinsic activity in assay [4] worked out at 120%.
In the case of `Cc1ccccc1Sc1ccc(N2CCC[C@H]2CC(=O)O)cc1`, the EC50 in assay [1] is 0.57 µM; in assay [3], over 17 µM.
For `O=C(O)C[C@@H]1CCCN1c1ccc(Oc2cccc(Cl)c2)cc1`, in that order: 0.68 µM and over 16 µM.
`Cc1cc(OCc2ccc(Cl)cc2Cl)ccc1N1CCC[C@H]1CC(=O)O`: the figures for the EC50 in assay [1] and in assay [3] were 8.9 µM and 14 µM, respectively. The Intrinsic activity in assay [4] came to 70%.
For `CCOc1ccccc1Oc1ccc(N2CCC[C@H]2CC(=O)O)cc1`, the EC50 is 1.7 µM in assay [1] and over 33 µM in assay [3].
As for `O=C(O)CC1CCCCCN1c1ccc(OCc2ccc(Cl)cc2Cl)cc1` (single isomer, unassigned; enantiomer 2), the EC50 was 11 µM in assay [1] and over 33 µM in assay [3].
Turning to `O=C(O)C[C@@H]1CCCN1c1ccc(Oc2ccccc2F)cc1`, the results for the EC50 in assay [1] and in assay [3] were 0.15 µM and 6.9 µM, respectively. Moreover, the Ki in assay [2] worked out at 1.3 µM. For the same compound, the Intrinsic activity in assay [4] came out at 50%.

These data come from ChEMBL document CHEMBL4052594, “Discovery of Pyrrolidine-Containing GPR40 Agonists: Stereochemistry Effects a Change in Binding Mode” (J Med Chem, 2017).
